The record followed here is ChEMBL document CHEMBL4196139, “Discovery of 4-Benzyloxybenzo[ d]isoxazole-3-amine Derivatives as Highly Selective and Orally Efficacious Human Sphingomyelin Synthase 2 Inhibitors that Reduce Chronic Inflammation in db/ db Mice” (J Med Chem, 2018).

The test system of data set [1] is Mus musculus. Briefly: Antiinflammatory activity in db/db mouse model assessed as reduction in TNFalpha mRNA expression in liver at 20 to 50 mg/kg, po administered daily for 6 weeks by SYBR green labeled PCR analysis. In kind it is functional, organism-based. The method in brief:
(§1)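 db/db mice, 4–5 weeks old, n = 4–5 per group, dosed orally at 20 or 50 mg/kg/day in 0.5% CMC-Na for 6 weeks. Total RNA extracted from liver or white adipose tissue with Trizol. Transcripts quantified by SYBR Green real-time qPCR with specific primers.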

Data set [2] relates to Mus musculus. Briefly: Antiinflammatory activity in db/db mouse model assessed as reduction in IL1beta mRNA expression in white adipose tissue at 20 to 50 mg/kg, po administered daily for 6 weeks by SYBR green labeled PCR analysis. In kind it is functional, organism-based. The method in brief:
as §1

The test system of data set [3] is Mus musculus. The data set is described as follows: Antiinflammatory activity in db/db mouse model assessed as reduction in IL1beta mRNA expression in liver at 50 mg/kg, po administered daily for 6 weeks by SYBR green labeled PCR analysis. It is filed as functional, organism-based. The method in brief:
as §1

The subject of data set [4] is Mus musculus. The data set is described as follows: In vivo inhibition of SMS in ICR mouse assessed as decrease in SM levels in plasma at 40 mg/kg, ip using NBD-ceramide as substrate administered daily for 7 days. In kind it is functional, organism-based. As to conditions: in the assay text read “by enzymatic measurement” for “using NBD-ceramide as substrate”. The method in brief: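 Male ICR mice (20–23 g), 3 per group, injected ip with 40 mg/kg daily for 7 days. Vehicle was 5% DMSO/5% Cremophor EL/0.9% NaCl. Plasma SM measured by an enzymatic method.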

Data set [5] concerns Mus musculus. The data set is described as follows: Antiinflammatory activity in db/db mouse model assessed as reduction in TNFalpha mRNA expression in white adipose tissue at 20 to 50 mg/kg, po administered daily for 6 weeks by SYBR green labeled PCR analysis. It is filed as functional, organism-based. The method in brief:
as §1

The test system of data set [6] is Mus musculus. The data set is described as follows: In vivo inhibition of SMS in po dosed ICR mouse assessed as decrease in NBD-SM levels in plasma using NBD-ceramide as substrate administered as single dose via gavage and measured after 1 to 2 hrs post dose by HPLC analysis. It is filed as functional, organism-based. The method in brief: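 Male ICR mice, 5 per group, fasted overnight and gavaged with 50 or 100 mg/kg in 0.5% CMC-Na. C6-NBD-ceramide was injected into the tail vein pre-dose and at 1 and 2 h after dosing. Blood drawn 5 min after each injection, and NBD-SM product in plasma measured by HPLC.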

The nature of data set [7]: Volume of distribution in ICR mouse at 10 mg/kg, iv by LC-MS/MS analysis. In kind it is ADME, organism-based. The settings on record: in vivo. The method in brief:
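Male ICR mice, 4 per group, given 10 mg/kg iv in 5% DMSO/5% Polyoxyl 35 castor oil in saline. Samples taken pre-dose and at 5, 15, 30 min and 1, 3, 5, 7, 24 h. Levels measured by LC-MS/MS. Parameters calculated from mean serum concentration. Data are mean ± SEM.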

In data set [8] the test system is Mus musculus. Briefly: Effect on ceramide (16:0) levels in white adipose tissue of db/db mouse model at 20 mg/kg, po administered daily for 6 weeks by LC analysis. In kind it is functional, organism-based.
Data set [9] deals with Mus musculus. Briefly: Anti-obesity activity in db/db mouse model assessed as reduction in NEFA levels in liver at 50 mg/kg, po administered daily for 6 weeks. In kind it is functional, organism-based. The method in brief:
(§2)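 db/db mice, 4–5 weeks old, randomized into groups of 4–5. Dosed orally each day for 6 weeks with 20 or 50 mg/kg/day in 0.5% sodium carboxymethylcellulose; vehicle controls received the same. Liver lipid content was then measured.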

The nature of data set [10]: Half life in ICR mouse at 20 mg/kg, po by LC-MS/MS analysis. It is filed as ADME, organism-based. The settings on record: in vivo. The method in brief:
(§3)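 Male ICR mice, 4 per group, gavaged at 20 mg/kg in 0.5% carboxymethylcellulose sodium. Samples taken at 0.5, 1, 2, 3, 5, 7, 12 and 24 h and quantified by LC-MS/MS. Parameters derived from mean serum concentration. Values are mean ± SEM.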

A short description of data set [11]: Tmax in ICR mouse at 20 mg/kg, po by LC-MS/MS analysis. In kind it is ADME, organism-based. The settings on record: in vivo. The method in brief: as §3
Data set [12] has as its system Mus musculus. The data set is described as follows: Anti-obesity activity in db/db mouse model assessed as increase in HDL-C levels in liver at 50 mg/kg, po administered daily for 6 weeks. It is filed as functional, organism-based. The method in brief:
as §2

The species entered for a further data set is Homo sapiens. The data set is described as follows: Selectivity ratio of IC50 for human SMS1 to IC50 for human SMS2.
Data set [13] is described as follows: AUC (0 to 24 hrs ) in ICR mouse at 20 mg/kg, po by LC-MS/MS analysis. It is filed as ADME, organism-based. Also on record: dose 20 mg/kg, time < 24 hr, route oral. The settings on record: in vivo. The method in brief:
as §3

Data set [14] deals with Mus musculus. Briefly: Anti-obesity activity in db/db mouse model assessed as reduction in LDL-C levels in liver at 50 mg/kg, po administered daily for 6 weeks. In kind it is functional, organism-based. The method in brief: as §2
Data set [15] has as its system Mus musculus. The data set is described as follows: Antiinflammatory activity in db/db mouse model assessed as reduction in plasma IL6 levels at 20 to 50 mg/kg, po administered daily for 6 weeks by ELISA. In kind it is functional, organism-based. The method in brief:
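db/db mice, 4–5 weeks old, n = 4–5 per group, received 20 or 50 mg/kg/day orally in 0.5% CMC-Na for 6 weeks. Serum collected from the eye after a 6 h fast. IL-6 or insulin measured by ELISA following the kit instructions.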
(In general: An ELISA detects its analyte on a solid surface through an enzyme-linked reagent.)

Activity calls are given as the source filed them. No cut-off for these calls is given here.

What is called Vd is a proportionality between amount in the body and measured concentration, not a real space. Lower therefore signals confinement near the circulation. The half-life is how long it takes for the measured level to halve. The Tmax is the time at which the peak concentration occurs. For orientation: AUC(0-t) means the area under the concentration-time curve up to a stated or last time point. Higher therefore signals high exposure. As for `Fc1ccc(Cl)c(COc2cccc3onc(Nc4cccnc4)c23)c1`, the outcome with Mus musculus [1], in the data set with Mus musculus [2], in the data set on Mus musculus [3], with Mus musculus [5], with Mus musculus [8] and in the data set with Mus musculus [9] was Active. The result in the data set on Mus musculus [12], with Mus musculus [14] and in the data set on Mus musculus [15] was Active. Also, the inhibition entry in the data set with Mus musculus [4] was “Active”. In addition, the inhibition entry with Mus musculus [6] is “Dose-dependent effect”. The Vd in data set [7] came to 12.5 L/kg. In addition, the half-life in [10] was 2.3 h. For the same compound, in [11], the Tmax is 2.2 h. Also, the Ratio IC50 in the data set filed under Homo sapiens turned out to be 560. For the same compound, the AUC(0-t) at 24 h in data set [13] is 1900 ng·h/mL.
